From ChEMBL document CHEMBL4765418, “Discovery of novel quinazolinone derivatives as potential anti-HBV and anti-HCC agents” (Eur J Med Chem, 2020)
Calls of active or inactive are those of the source. No cut-off for these calls is given here.

Assays:
HepG2 [1] = assay: Induction of apoptosis in human HepG2 cells assessed as down regulation of Bcl-2 expression measured after 48 hrs by Western blot analysis; type: functional, cell-based
Summary of the method: (§1)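 HepG2 cells treated 5, 10 or 20 μM for 48 h, lysed; 40 μg protein/lane resolved by SDS-PAGE, transferred to PVDF, blocked in 5% nonfat milk, probed overnight at 4 °C with mouse anti-Bad, Bax, Bcl-2 or Bcl-xl, then secondary antibody 2 h. ECL detection; band densities expressed relative to GAPDH.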

HepG2 [2] = assay: Induction of apoptosis in human HepG2 cells assessed as late apoptotic cells at 5 uM after 48 hrs by Annexin-V FITC/propidium iodide staining based flow cytometric analysis (reference value: 1.11%)
Huh-7 = assay: Antiproliferative activity against human Huh-7 cells assessed as inhibition of cell proliferation after 72 hrs by MTT assay; type: functional, cell-based; conditions: Huh-7, 72 h
Summary of the method: (§2)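 Cells seeded in 96-well plates and grown 24 h to reach exponential growth, then exposed to test compounds in culture medium for 72 h. Viability read by MTT absorbance at 490 nm relative to untreated cells. IC50 is the concentration giving 50% inhibition of proliferation.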

Hepatitis B virus [3] = assay: Antiviral activity against HBV infected in human HepG2.2.15 cells assessed as inhibition of DNA replication supplemented with fresh medium containing compound every 2 days for 6 days by RT-PCR analysis; type: functional, organism-based; conditions: HepG2 2.2.15
Summary of the method: (§3)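 HepG2 2.2.15 cells (2×10^5/well, 24-well) left 24 h to recover from trypsinization, then given fresh medium with compound (single-point screen at 0.8 μM), renewed every 2 days for 6 days. Intracellular HBV DNA extracted and quantified by real-time PCR. IC50 is the dose giving 50% inhibition of DNA replication, taken from dose–response.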

HepG2 [4] = assay: Induction of apoptosis in human HepG2 cells assessed as nuclear fragmentation at 5 to 20 uM after 48 hrs by Hoechst 33342 staining based fluorescence microscopic analysis; type: functional, cell-based; conditions: dose 5-20 µM
Summary of the method: (§4)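 HepG2 cells (5×10^4/well, six-well) exposed to 5, 10 or 20 μM for 48 h, washed with PBS, fixed in 4% paraformaldehyde 30 min, stained with Hoechst 33342 (20 μg/mL) 15 min at room temperature in the dark. Nuclear fragmentation and chromatin condensation scored by fluorescence microscopy.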

HepG2 [5] = assay: Induction of apoptosis in human HepG2 cells assessed as viable cells at 5 uM after 48 hrs by Annexin-V FITC/propidium iodide staining based flow cytometric analysis (reference value: 97.07%); conditions: HepG2, 48 h
[6] = Cytotoxicity against human HepG2 2.2.15 cells assessed as reduction in cell viability measured after 72 hrs by MTT assay; type: cell-based
Summary of the method: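 HepG2 2.2.15 cells (HBV-producing; grown in DMEM with 10% FBS, penicillin/streptomycin and 0.38 mg/mL G418) seeded in 96-well plates and grown 24 h, then treated 72 h with compounds. Viability read by MTT absorbance at 490 nm relative to untreated cells. CC50 is the dose causing 50% cell death.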

HepG2 [7] = assay: Induction of apoptosis in human HepG2 cells assessed as late apoptotic cells at 20 uM after 48 hrs by Annexin-V FITC/propidium iodide staining based fluorescence microscopic analysis (reference value: 1.11%); type: functional
Hepatitis B virus [8] = assay: Antiviral activity against HBV infected in human HepG2.2.15 cells assessed as inhibition of HBsAg production supplemented with fresh medium containing compound every 3 days for 6 days by EIA relative to control; type: functional, HepG2 2.2.15; conditions: time 6 day
HepG2 [9] = assay: Induction of apoptosis in human HepG2 cells assessed as viable cells at 20 uM after 48 hrs by Annexin-V FITC/propidium iodide staining based fluorescence microscopic analysis (reference value: 97.07%); type: functional; conditions: read-out: Activity
HepG2 [10] = assay: Antiproliferative activity against human HepG2 cells assessed as inhibition of cell proliferation after 72 hrs by MTT assay; type: functional, cell-based; conditions: HepG2, 72 h; summary of the method: as §2
HepG2 [11] = assay: Induction of apoptosis in human HepG2 cells assessed as early apoptotic cells at 5 uM after 48 hrs by Annexin-V FITC/propidium iodide staining based flow cytometric analysis (reference value: 1.68%)
HepG2 [12] = assay: Induction of apoptosis in human HepG2 cells assessed as late apoptotic cells at 10 uM after 48 hrs by Annexin-V FITC/propidium iodide staining based fluorescence microscopic analysis (reference value: 1.11%); type: functional
HepG2 [13] = assay: Induction of apoptosis in human HepG2 cells assessed as up regulation of Bax expression measured after 48 hrs by Western blot analysis; type: functional, cell-based; summary of the method: as §1
[14] = Selectivity index, ratio of CC50 for human HepG2 2.2.15 cells to IC50 for antiviral activity against HBV infected in human HepG2.2.15 cells assessed as inhibition of DNA replication; type: toxicity, cell-based; conditions: read-out: Ratio CC50/IC50
HepG2 [15] = assay: Induction of apoptosis in human HepG2 cells assessed as viable cells at 10 uM after 48 hrs by Annexin-V FITC/propidium iodide staining based fluorescence microscopic analysis (reference value: 97.07%); type: functional; conditions: read-out: Activity
SK-HEP1 = assay: Antiproliferative activity against human SK-HEP1 cells assessed as inhibition of cell proliferation after 72 hrs by MTT assay; type: functional, cell-based; conditions: SK-HEP1, 72 h; summary of the method: as §2
HepG2 [16] = assay: Induction of apoptosis in human HepG2 cells assessed as up regulation of Bad expression measured after 48 hrs by Western blot analysis; type: functional, cell-based; summary of the method: as §1
HepG2 [17] = assay: Induction of apoptosis in human HepG2 cells assessed as early apoptotic cells at 20 uM after 48 hrs by Annexin-V FITC/propidium iodide staining based fluorescence microscopic analysis (reference value: 1.68%); type: functional
HepG2 [18] = assay: Induction of apoptosis in human HepG2 cells assessed as down regulation of Bcl-xl expression measured after 48 hrs by Western blot analysis; type: functional, cell-based; summary of the method: as §1
HepG2 [19] = assay: Induction of apoptosis in human HepG2 cells assessed as necrotic cells at 10 uM after 48 hrs by Annexin-V FITC/propidium iodide staining based fluorescence microscopic analysis (reference value: 0.14%); type: functional
HepG2 [20] = assay: Induction of apoptosis in human HepG2 cells assessed as early apoptotic cells at 10 uM after 48 hrs by Annexin-V FITC/propidium iodide staining based fluorescence microscopic analysis (reference value: 1.68%); type: functional
HepG2 [21] = assay: Induction of apoptosis in human HepG2 cells assessed as necrotic cells at 20 uM after 48 hrs by Annexin-V FITC/propidium iodide staining based fluorescence microscopic analysis (reference value: 0.14%); type: functional
HepG2 [22] = assay: Induction of apoptosis in human HepG2 cells assessed as chromatin condensation at 5 to 20 uM after 48 hrs by Hoechst 33342 staining based fluorescence microscopic analysis; type: functional, cell-based; conditions: dose 5-20 µM; summary of the method: as §4
Hepatitis B virus [23] = assay: Antiviral activity against HBV infected in human HepG2.2.15 cells assessed as inhibition of DNA replication at 0.8 uM supplemented with fresh medium containing compound every 2 days for 6 days by RT-PCR analysis relative to control; type: functional; conditions: HepG2 2.2.15, 144 h, time 6 day; summary of the method: as §3
HepG2 [24] = assay: Induction of apoptosis in human HepG2 cells assessed as necrotic cells at 5 uM after 48 hrs by Annexin-V FITC/propidium iodide staining based flow cytometric analysis (reference value: 0.14%)
Hepatitis B virus [25] = assay: Antiviral activity against lamivudine and entecavir-resistant HBV harboring rtL180 M/rtM204V/rtT184L mutant infected in human HepG2.2.15 cells assessed as inhibition of DNA replication at 0.8 uM supplemented with fresh medium containing compound every 2 days for 6 days by RT-PCR analysis relative to control; type: functional; conditions: HepG2 2.2.15, 144 h, time 6 day

## CN(C)CCCOc1ccc2nc(SCc3ccccc3)n(Cc3ccco3)c(=O)c2c1
HepG2 [1]
  Activity: Dose-dependent effect
HepG2 [2]
  Activity: 4.88%
Huh-7
  IC50: 6.42 µM
Hepatitis B virus [3]
  IC50: 0.58 µM
HepG2 [4]
  Activity: Active
HepG2 [5]
  viability at 5 µM: 81.5%
[6]
  CC50 at 72 h: > 10 µM
HepG2 [7]
  Activity: 31.67%
Hepatitis B virus [8]
  inhibition (INH): 4.55%
HepG2 [9]
  viability at 20 µM: 22.9%
HepG2 [10]
  IC50: 5.44 µM
HepG2 [11]
  Activity: 13.07%
HepG2 [12]
  Activity: 14.15%
HepG2 [13]
  Activity: Dose-dependent effect
[14]
  selectivity ratio: > 17.2
HepG2 [15]
  viability at 10 µM: 57.5%
SK-HEP1
  IC50: 6.75 µM
HepG2 [16]
  Activity: Dose-dependent effect
HepG2 [17]
  Activity: 40.31%
HepG2 [18]
  Activity: Dose-dependent effect
HepG2 [19]
  Activity: 4.5%
HepG2 [20]
  Activity: 23.83%
HepG2 [21]
  Activity: 5.12%
HepG2 [22]
  Activity: Active
Hepatitis B virus [23]
  inhibition at 0.8 µM: 67.3%
HepG2 [24]
  Activity: 0.49%
Hepatitis B virus [25]
  inhibition at 0.8 µM: 64%
